From ChEMBL document CHEMBL1154537, “Synthesis and evaluation of pyrido-thieno-pyrimidines as potent and selective Cdc7 kinase inhibitors” (Bioorg Med Chem Lett, 2009) come the findings set out here.

The target in data set [1] is T1, CDC7/DBF4 (Cell division cycle 7-related protein kinase/Activator of S phase kinase) (Homo sapiens, UniProt O00311). Kind of data set: Inhibition of human recombinant Cdc7/Dbf4 by HTRF assay.
The nature of data set [2]: Permeability in human Caco-2 cells. The class given is ADME, cell-based. Conditions: read-out: permeability.
A short description of data set [3]: Solubility at pH 6.5. The class given is physicochemical. Conditions: buffer.
Data set [4] deals with T1, CDC7/DBF4 (Cell division cycle 7-related protein kinase/Activator of S phase kinase). Kind of data set: Inhibition of human recombinant Cdc7/Dbf4 by IMAP assay. The class given is protein-complex assay.
Data set [5] addresses Cyclin-dependent kinase 1/cyclin B1 (Homo sapiens, UniProt P06493). Put plainly: Inhibition of human CDK1/Cyclin B by IMAP assay. It is filed as protein-complex assay.
For data set [6], the target named is T2, Serine/threonine-protein kinase Sgk1 (Homo sapiens, UniProt O00141).
T2 sequence (O00141 whole entry): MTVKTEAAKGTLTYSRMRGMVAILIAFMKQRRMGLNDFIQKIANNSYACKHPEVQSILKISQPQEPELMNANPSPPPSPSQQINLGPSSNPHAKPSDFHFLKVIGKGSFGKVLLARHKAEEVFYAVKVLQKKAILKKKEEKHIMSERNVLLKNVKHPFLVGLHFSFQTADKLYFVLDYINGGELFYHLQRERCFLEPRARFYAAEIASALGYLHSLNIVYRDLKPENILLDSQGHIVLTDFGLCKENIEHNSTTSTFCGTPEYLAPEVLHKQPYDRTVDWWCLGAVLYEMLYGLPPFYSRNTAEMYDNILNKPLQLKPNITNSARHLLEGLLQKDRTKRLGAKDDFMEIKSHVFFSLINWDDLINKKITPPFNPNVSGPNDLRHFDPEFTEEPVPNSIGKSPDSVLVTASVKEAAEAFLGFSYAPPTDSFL
Put plainly: Inhibition of human SGK by IMAP assay.

The subject of data set [7] is HCT-116. Kind of data set: Cytotoxicity against human HCT116 cells MTT assay. The class given is functional, cell-based. The method in brief:
(§1)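 MTT viability assay on human colon cancer cell lines exposed in vitro across a compound concentration range. IC50 was taken from the dose-response.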

Data set [8] deals with Protein kinase C delta type (Homo sapiens, UniProt Q05655). Put plainly: Inhibition of human PKCdelta by IMAP assay.
The target in data set [9] is T3, Ephrin type-B receptor 3 (Homo sapiens, UniProt P54753).
T3 sequence (P54753 whole entry): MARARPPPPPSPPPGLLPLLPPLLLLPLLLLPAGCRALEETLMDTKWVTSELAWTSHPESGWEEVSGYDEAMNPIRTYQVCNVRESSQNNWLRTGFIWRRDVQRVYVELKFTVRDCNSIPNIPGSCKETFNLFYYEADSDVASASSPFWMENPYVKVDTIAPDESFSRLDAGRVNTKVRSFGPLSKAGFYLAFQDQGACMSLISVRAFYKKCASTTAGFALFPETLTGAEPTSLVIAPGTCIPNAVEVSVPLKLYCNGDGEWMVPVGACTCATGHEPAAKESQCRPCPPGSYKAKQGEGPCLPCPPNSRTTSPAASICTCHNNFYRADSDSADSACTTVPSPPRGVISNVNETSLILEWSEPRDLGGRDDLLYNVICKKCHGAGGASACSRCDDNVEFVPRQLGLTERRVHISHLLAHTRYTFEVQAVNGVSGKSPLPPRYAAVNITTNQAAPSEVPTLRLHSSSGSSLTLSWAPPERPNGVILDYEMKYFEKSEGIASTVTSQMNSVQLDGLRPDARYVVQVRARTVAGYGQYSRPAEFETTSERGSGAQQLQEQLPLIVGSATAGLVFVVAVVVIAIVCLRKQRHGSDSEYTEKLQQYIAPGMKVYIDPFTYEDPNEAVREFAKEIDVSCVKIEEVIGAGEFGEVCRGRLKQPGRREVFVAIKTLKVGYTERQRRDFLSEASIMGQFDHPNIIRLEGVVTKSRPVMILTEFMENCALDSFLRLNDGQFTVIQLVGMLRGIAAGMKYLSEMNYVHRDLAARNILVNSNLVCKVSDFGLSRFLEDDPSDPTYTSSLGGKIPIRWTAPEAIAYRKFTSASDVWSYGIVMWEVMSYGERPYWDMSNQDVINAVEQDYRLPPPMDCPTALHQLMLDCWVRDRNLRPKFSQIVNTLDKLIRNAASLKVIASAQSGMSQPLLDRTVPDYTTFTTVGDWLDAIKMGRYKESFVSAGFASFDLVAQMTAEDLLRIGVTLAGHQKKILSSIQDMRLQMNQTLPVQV
Kind of data set: Inhibition of human EphB3 by IMAP assay.

Data set [10] concerns the target Mitogen-activated protein kinase 1 (Homo sapiens, UniProt P28482). Kind of data set: Inhibition of human ERK2 by IMAP assay.
The nature of data set [11]: Inhibition of human CDK4/Cyclin D by IMAP assay.
For data set [12], the target named is RAC-alpha serine/threonine-protein kinase (Homo sapiens, UniProt P31749). Put plainly: Inhibition of human AKT by IMAP assay.
The target of data set [13] is Protein kinase C alpha type (Homo sapiens, UniProt P17252). Put plainly: Inhibition of human PKCalpha by IMAP assay.
The subject of data set [14] is SW480. Put plainly: Cytotoxicity against human SW480 cells MTT assay. The class given is functional, cell-based. The method in brief: as §1
The nature of data set [15]: Inhibition of human PKA by IMAP assay.
In data set [16] the target is Cyclin-dependent kinase 2 (Homo sapiens, UniProt P24941). Kind of data set: Inhibition of human CDK2/Cyclin E by IMAP assay.
Data set [17] has as its target Tyrosine-protein kinase Fyn (Homo sapiens, UniProt P06241). Put plainly: Inhibition of human Fyn by IMAP assay.
The subject of data set [18] is RKO. Kind of data set: Cytotoxicity against human RKO cells MTT assay. The class given is functional, cell-based. The method in brief:
as §1

Data set [19] has as its target CDC7/DBF4 (Cell division cycle 7-related protein kinase/Activator of S phase kinase) (Homo sapiens) (UniProt Q9UBU7+O00311). Kind of data set: Inhibition of Cdc7/Dbf4-mediated MCM2 phosphorylation in human HCT116 cells assessed as decrease in faster migration of protein at 20 uM after 18 hrs by Western blot analysis. It is filed as cell-based. Conditions: HCT-116. The method in brief: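 HCT116 cells were arrested with 100 nM nocodazole for 16 h and mitotic cells were collected by shake-off and washed. The resulting G1 cells were incubated with 20 µM compound or DMSO for 18 h. MCM2 and phospho-MCM2 were read by Western blot.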

Active and inactive are the calls of the source. No cut-off for these calls is given here.

T1 sequence (Q9UBU7 whole entry): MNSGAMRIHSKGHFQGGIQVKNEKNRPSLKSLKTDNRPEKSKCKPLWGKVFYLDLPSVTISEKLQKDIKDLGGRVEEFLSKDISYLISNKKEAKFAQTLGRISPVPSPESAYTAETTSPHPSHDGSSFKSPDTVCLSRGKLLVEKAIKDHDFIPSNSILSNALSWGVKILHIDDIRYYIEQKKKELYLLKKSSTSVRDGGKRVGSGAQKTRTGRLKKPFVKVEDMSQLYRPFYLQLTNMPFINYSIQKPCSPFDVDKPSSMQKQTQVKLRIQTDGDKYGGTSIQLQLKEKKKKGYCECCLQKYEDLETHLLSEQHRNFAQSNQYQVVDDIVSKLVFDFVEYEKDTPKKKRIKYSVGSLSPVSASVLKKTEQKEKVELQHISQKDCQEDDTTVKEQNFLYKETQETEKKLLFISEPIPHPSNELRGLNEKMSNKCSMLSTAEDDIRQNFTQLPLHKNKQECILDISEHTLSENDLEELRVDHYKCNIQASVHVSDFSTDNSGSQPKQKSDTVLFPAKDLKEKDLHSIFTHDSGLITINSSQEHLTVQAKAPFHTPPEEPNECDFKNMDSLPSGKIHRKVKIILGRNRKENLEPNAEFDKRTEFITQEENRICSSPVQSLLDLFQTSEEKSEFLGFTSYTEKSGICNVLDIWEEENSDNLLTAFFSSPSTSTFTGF
T1 sequence (O00311 whole entry): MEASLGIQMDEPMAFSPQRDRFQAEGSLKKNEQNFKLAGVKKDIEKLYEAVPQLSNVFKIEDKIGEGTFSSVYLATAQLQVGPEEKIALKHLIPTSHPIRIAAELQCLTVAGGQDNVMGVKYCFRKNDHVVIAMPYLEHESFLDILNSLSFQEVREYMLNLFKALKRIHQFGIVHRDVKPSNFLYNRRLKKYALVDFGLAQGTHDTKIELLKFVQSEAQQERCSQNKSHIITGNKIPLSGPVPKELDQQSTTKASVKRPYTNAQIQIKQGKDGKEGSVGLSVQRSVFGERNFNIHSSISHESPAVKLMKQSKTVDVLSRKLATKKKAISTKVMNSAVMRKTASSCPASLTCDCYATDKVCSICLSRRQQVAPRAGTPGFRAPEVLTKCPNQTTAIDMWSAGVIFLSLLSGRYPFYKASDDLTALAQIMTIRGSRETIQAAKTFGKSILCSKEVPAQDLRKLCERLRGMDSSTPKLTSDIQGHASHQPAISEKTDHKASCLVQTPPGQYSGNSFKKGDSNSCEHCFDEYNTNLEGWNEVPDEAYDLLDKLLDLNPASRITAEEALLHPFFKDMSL
Sequence of Cyclin-dependent kinase 1/cyclin B1 (P06493 whole entry): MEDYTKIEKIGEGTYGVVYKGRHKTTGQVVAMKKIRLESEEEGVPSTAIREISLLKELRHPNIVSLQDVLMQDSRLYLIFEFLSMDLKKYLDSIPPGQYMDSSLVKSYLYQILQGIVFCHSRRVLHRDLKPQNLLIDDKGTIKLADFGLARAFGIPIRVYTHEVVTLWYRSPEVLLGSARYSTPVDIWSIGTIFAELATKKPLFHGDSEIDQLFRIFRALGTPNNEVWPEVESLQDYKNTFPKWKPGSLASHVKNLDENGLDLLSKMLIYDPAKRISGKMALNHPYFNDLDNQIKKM
Sequence of Cyclin-dependent kinase 1/cyclin B1 (P14635 whole entry, further chain): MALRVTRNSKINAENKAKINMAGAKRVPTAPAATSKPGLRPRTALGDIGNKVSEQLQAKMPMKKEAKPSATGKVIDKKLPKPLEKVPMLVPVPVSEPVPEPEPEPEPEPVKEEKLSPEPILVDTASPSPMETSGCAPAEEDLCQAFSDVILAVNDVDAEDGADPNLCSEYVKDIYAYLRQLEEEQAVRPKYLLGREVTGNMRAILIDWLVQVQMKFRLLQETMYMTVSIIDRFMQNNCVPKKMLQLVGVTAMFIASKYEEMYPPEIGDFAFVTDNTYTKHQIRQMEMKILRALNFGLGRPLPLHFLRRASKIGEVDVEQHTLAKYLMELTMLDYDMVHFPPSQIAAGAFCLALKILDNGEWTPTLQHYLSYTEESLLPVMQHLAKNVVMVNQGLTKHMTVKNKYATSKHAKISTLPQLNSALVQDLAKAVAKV
Sequence of Tyrosine-protein kinase Fyn (P06241 whole entry): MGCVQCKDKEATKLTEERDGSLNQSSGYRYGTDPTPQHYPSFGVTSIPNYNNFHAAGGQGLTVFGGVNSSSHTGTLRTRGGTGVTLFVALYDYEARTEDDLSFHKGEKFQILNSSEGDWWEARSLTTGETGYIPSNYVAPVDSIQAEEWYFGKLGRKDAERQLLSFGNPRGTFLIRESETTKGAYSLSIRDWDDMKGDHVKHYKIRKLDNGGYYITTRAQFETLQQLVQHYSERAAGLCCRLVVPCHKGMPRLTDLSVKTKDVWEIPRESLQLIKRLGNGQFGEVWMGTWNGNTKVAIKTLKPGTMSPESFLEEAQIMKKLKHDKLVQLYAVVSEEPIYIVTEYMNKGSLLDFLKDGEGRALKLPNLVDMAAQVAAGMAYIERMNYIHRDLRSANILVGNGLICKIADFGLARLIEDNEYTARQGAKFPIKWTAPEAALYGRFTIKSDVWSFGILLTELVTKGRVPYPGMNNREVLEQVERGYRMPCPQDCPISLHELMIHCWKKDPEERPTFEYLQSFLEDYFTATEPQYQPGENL
Sequence of Protein kinase C delta type (Q05655 whole entry): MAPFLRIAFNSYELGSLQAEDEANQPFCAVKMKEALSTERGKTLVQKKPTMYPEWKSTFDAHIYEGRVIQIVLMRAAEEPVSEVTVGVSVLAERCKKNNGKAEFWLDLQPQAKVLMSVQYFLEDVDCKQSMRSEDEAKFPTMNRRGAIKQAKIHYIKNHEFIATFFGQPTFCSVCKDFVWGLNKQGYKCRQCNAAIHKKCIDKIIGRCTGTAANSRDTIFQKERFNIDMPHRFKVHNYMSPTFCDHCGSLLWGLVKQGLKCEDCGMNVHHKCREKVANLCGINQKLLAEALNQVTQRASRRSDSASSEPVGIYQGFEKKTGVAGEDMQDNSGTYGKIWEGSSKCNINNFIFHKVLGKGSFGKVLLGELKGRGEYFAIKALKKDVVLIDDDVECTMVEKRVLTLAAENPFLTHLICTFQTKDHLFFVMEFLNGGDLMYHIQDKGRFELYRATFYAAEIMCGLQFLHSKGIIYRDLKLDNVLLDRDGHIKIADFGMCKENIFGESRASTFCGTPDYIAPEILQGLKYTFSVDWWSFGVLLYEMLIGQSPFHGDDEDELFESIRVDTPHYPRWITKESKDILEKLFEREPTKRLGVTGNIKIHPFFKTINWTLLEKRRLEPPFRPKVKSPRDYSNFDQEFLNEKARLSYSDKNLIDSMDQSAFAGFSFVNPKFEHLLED
Sequence of Mitogen-activated protein kinase 1 (P28482 whole entry): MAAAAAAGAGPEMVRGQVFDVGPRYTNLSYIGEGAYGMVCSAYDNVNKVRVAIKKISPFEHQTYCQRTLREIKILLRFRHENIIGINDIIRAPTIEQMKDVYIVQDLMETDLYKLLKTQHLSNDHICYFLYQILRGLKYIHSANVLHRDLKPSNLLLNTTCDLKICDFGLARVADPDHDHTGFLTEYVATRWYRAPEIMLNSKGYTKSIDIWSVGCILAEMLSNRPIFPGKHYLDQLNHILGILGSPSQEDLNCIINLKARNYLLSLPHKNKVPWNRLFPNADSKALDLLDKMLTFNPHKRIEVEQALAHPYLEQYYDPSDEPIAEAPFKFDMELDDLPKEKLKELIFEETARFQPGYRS
Sequence of CDC7/DBF4 (Cell division cycle 7-related protein kinase/Activator of S phase kinase) (Homo sapiens) (O00311 whole entry, looked up): as the sequence (O00311 whole entry) above
Sequence of CDC7/DBF4 (Cell division cycle 7-related protein kinase/Activator of S phase kinase) (Homo sapiens) (Q9UBU7 whole entry, looked up): as the sequence (Q9UBU7 whole entry) above
Sequence of RAC-alpha serine/threonine-protein kinase (P31749 whole entry): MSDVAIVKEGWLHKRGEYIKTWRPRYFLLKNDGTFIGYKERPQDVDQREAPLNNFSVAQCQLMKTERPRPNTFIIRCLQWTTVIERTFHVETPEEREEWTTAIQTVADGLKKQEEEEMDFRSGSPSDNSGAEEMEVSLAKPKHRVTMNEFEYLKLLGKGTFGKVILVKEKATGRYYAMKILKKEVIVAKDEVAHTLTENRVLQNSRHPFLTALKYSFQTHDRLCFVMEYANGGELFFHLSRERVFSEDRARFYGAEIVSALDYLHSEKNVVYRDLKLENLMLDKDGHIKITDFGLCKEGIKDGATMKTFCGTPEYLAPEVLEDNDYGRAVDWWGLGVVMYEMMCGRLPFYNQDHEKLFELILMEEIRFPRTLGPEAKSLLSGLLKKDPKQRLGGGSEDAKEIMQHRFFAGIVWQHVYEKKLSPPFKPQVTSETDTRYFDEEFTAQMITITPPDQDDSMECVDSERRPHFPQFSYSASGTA

Regarding `Nc1ncnc2c1sc1ncccc12`, the IC50 in [1] stood at 12000 nM. Also, the Papp in data set [2] was over 20 ×10⁻⁶ cm/s. In [3], this compound showed a solubility of under 30 µg/mL. Besides, the inhibition constant (Ki) in data set [4] turned out to be 1200 nM.

`Cc1nc2sc3c(N)ncnc3c2c(C)c1Cc1ccccc1`: the IC50 in data set [1] is 2000 nM. Moreover, the Papp in data set [2] was over 20 ×10⁻⁶ cm/s. Besides, the solubility in data set [3] is under 30 µg/mL. In addition, the Ki in [4] worked out at 200 nM.

Turning to `Cc1nc2sc3c(N)ncnc3c2c2c1CCC2`, the IC50 in data set [1] was 30 nM. Besides, the Papp in data set [2] was over 20 ×10⁻⁶ cm/s. This compound also displayed a solubility in data set [3] of under 30 µg/mL. The Ki in [4] is 3 nM.

On to `Nc1ncnc2c1sc1nc(C3CC3)cc(C(F)(F)F)c12`, for which the IC50 in data set [1] was 4000 nM. Moreover, the Papp in data set [2] is over 20 ×10⁻⁶ cm/s. In addition, the solubility in data set [3] is under 30 µg/mL. In data set [4], the Ki turned out to be 400 nM.

With `Cc1nc2sc3c(N)ncnc3c2c(C)c1C`, the IC50 in data set [1] was determined as 40 nM. The Papp in [2] was over 20 ×10⁻⁶ cm/s. In data set [3], this compound came in with a solubility of under 30 µg/mL. Moreover, the Ki in data set [4] was found to be 4 nM.

Turning to `C=CCc1c(C)nc2sc3c(N)ncnc3c2c1C`, the IC50 is 20 nM in data set [1], 8300 nM in data set [7], 9600 nM in data set [14] and 6600 nM in [18]. Further, the Ki in data set [5], in data set [6], in data set [8], in data set [9], in data set [10] and in data set [11] was over 5000 nM each time. Moreover, the Ki in [12] was over 5000 nM; in data set [13], over 5000 nM; in [15], 1100 nM; in data set [16], over 5000 nM; in data set [17], over 5000 nM; in data set [4], 2 nM. Further, the Papp in data set [2] was over 20 ×10⁻⁶ cm/s. The compound also came in with a solubility in data set [3] of under 30 µg/mL. In addition, in data set [19], the outcome was Active.

Regarding `CNc1ncnc2c1sc1nc(C)cc(C)c12`, the IC50 in data set [1] was over 30000 nM. Also, in [2], the Papp was over 20 ×10⁻⁶ cm/s. In addition, the solubility in [3] was under 30 µg/mL. Further, in data set [4], the Ki was over 3000 nM.

Take `CCOC(=O)c1cc2c(nc1C)sc1c(N)ncnc12`: in data set [1], the IC50 worked out at 10000 nM. Besides, the Papp in data set [2] was over 20 ×10⁻⁶ cm/s. This compound also came in with a solubility in data set [3] of under 30 µg/mL. For the same compound, in data set [4], the Ki came to 1000 nM.

As to `Cc1c2c(nc3sc4c(N)ncnc4c13)CCC2`, the IC50 in data set [1] was 50 nM. Also, in data set [2], the Papp was over 20 ×10⁻⁶ cm/s. Besides, the solubility in data set [3] was under 30 µg/mL. In addition, the Ki in data set [4] stood at 5 nM.

Regarding `Nc1ncnc2c1sc1ncc(-c3ccccc3)cc12`, the IC50 in data set [1] was found to be 9000 nM. For the same compound, the Papp in [2] is over 20 ×10⁻⁶ cm/s. In data set [3], this compound gave a solubility of under 30 µg/mL. The Ki in data set [4] worked out at 900 nM.

In the case of `Cc1cc(C)c2c(n1)sc1c(Nc3ccccc3)ncnc12`, the IC50 in [1] is over 30000 nM. Further, the Papp in data set [2] is over 20 ×10⁻⁶ cm/s. In addition, the solubility in [3] was under 30 µg/mL. Besides, the Ki in data set [4] was over 3000 nM.

On to `Cc1c2c(nc3sc4c(N)ncnc4c13)CCCC2`, for which the IC50 in data set [1] was 20 nM. In addition, the Papp in data set [2] is over 20 ×10⁻⁶ cm/s. In addition, in data set [3], the solubility was under 30 µg/mL. In addition, in [4], the Ki was 2 nM.

`Cc1cc(C)c2c(n1)sc1c(N)ncnc12`: the Papp in data set [2] is over 20 ×10⁻⁶ cm/s. Besides, the solubility in data set [3] was under 30 µg/mL.

On to `Cc1nc2sc3c(N)ncnc3c2c2c1CCCC2`, for which the IC50 in data set [1] was determined as 5 nM. In addition, the Papp in [2] was over 20 ×10⁻⁶ cm/s. This compound returned a solubility in [3] of under 30 µg/mL. Besides, the Ki in data set [4] is 0.5 nM.

For `CCc1c(C)nc2sc3c(N)ncnc3c2c1C`, in data set [1], the IC50 worked out at 10 nM. Also, the Papp in data set [2] is over 20 ×10⁻⁶ cm/s. Further, the solubility in data set [3] was under 30 µg/mL. Also, the Ki in data set [4] was 1 nM.

In the case of `Cc1cc(C)c2c(n1)sc1c(N(C)C)ncnc12`, the IC50 in data set [1] was over 30000 nM. Moreover, in [2], the Papp was over 20 ×10⁻⁶ cm/s. For the same compound, the solubility in data set [3] is under 30 µg/mL. Also, the Ki in data set [4] was over 3000 nM.
